Bioassay records as filed in PubChem BioAssay.
Exocytosis inh = lytic granule exocytosis inhibition; TALL-104 LAMP-1 surface exposure, flow cytometry; cells stimulated with thapsigargin and PMA; inhibition, % at 10 µM; actives 0.66% (n = 360,000); AID 651702;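 active means inhibition above about 55%, limit read from the data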
MC4R antag cAMP = human MC4R antagonism in cAMP assay; MC4R-expressing cells, MTII-stimulated cAMP, LANCE TR-FRET; inhibition, % at 6.5 µM; actives 0.48% (n = 360,000);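 active means inhibition above its plate's cutoff, the mean of tested wells on that plate plus 3 SD, cut at about 29% in these data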
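System: U2OS cells stably expressing human melanocortin 4 receptor (MC4R). Reagent: Melanotan II challenge after compound preincubation. Doses: 6.5 µM. Times: 30-min compound, 1-h challenge, 1-h detection, room temperature. Measured by: TR-FRET with Eu-cAMP and labeled anti-cAMP, 671 nm. Replicates: singlicate.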
Tb MetRS inh = blocks T. brucei methionyl-tRNA synthetase activity | purified T. brucei MetRS, ATP depletion, Kinase-Glo luminescence | inhibition, % at 11.9 µM | actives 0.4% (n = 360,000) | AID 624268;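 active means inhibition above a per-plate cutoff of the control wells' mean inhibition plus 3 SD, cut at about 5.5% in these data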
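Test system: purified T. brucei MetRS enzyme. Also added: ATP, methionine and E. coli bulk tRNA substrates. Compound: 11.9 µM single point. Schedule: 15 min enzyme-compound preincubation, 2 h reaction, 10 min detection, 25 °C. Signal: luciferase luminescence of residual ATP, Kinase-Glo. Evaluation: percent inhibition versus plate control medians. Controls: DMSO wells, low control.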
MC4R ag barr = agonists of human melanocortin 4 receptor (MC4R) beta-arrestin; P32245; U2OS MC4R beta-arrestin complementation, luminescence; percent of melanotan II response, DMSO zero; activation, % at 8.9 µM; actives 0.98% (n = 360,000);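 active means activation above a per-plate cutoff, the mean activation of sample wells on that plate plus 3 SD, cut at about 8% in these data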
ABCB6 inh 2 = human ABCB6 transporter inhibition; AID 602162; fluorescence ratio to DMSO, % at 10 µM; Q9NP58; actives 0.19% (n = 360,000); K562-ABCB6 porphyrin accumulation, flow cytometry, 1 h; hits give low values;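 active means fluorescence ratio to DMSO below 75%, the collection mean minus 3 SD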;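 further: signal is porphyrin accumulated inside mitochondria; lower ratio means ABCB6 inhibition with less porphyrin fluorescence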
Target sequence (Q9NP58 whole entry, looked up): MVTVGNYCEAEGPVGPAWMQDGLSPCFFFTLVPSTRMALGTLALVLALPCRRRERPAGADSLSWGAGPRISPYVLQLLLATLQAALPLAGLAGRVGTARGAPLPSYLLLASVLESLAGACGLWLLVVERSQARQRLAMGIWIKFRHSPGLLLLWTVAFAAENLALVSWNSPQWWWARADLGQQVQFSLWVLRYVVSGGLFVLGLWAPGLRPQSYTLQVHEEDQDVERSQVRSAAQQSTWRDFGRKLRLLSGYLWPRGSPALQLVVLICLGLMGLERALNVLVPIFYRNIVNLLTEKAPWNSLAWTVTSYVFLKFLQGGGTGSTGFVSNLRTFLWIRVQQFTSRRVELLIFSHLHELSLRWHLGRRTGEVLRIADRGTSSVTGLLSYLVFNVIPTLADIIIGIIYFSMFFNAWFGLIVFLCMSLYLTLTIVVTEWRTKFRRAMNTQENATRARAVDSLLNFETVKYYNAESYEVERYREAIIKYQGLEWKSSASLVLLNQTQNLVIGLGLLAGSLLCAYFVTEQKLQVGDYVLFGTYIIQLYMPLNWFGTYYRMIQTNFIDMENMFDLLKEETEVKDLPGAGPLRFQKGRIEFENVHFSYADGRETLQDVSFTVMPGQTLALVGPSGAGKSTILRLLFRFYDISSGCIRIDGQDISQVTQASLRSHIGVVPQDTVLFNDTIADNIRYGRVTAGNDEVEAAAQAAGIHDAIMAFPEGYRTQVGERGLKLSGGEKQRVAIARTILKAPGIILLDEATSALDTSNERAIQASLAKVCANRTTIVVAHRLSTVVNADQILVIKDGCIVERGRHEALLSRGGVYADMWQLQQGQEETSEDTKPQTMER
iPSC survival up = increases survival of single human iPS cells; hiPSC single-cell survival, ATPlite luminescence; 100% = ROCK inhibitor wells, 0% = DMSO; survival enhancement, % at 20 µM; actives 0.044% (n = 360,000); AID 602274; in the data active means survival enhancement above about 18%;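 further: cells exposed to compounds for 16 hours before the ATP read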
Granule exo CP1 = lytic granule exocytosis inhibition | shares compounds with Exocytosis inh | TALL-104 cells, LAMP-1 externalization, flow cytometry; stimulated with PMA plus thapsigargin | inhibition, % at 10 µM | actives 11% (n = 1,500); in the data active means inhibition above about 60%
Numbers stand for hits. Compounds with a hit are over-represented: about 2.6% of the library has one in this group of screens.

Results for CCC(C)[C@H](NC(=O)Nc1ccccc1F)C(=O)OC (some centres undefined) ?
Exocytosis inh: 83; MC4R antag cAMP: inactive; Tb MetRS inh: inactive; MC4R ag barr: inactive; ABCB6 inh 2: inactive; iPSC survival up: inactive; Granule exo CP1: inactive

How did COc1ccc(CC(N)c2csc(NC(=O)Nc3ccc(OC)cc3)n2)cc1 (centres undefined) do in these assays?
Exocytosis inh: inactive; MC4R antag cAMP: inactive; Tb MetRS inh: inactive; MC4R ag barr: inactive; ABCB6 inh 2: inactive; iPSC survival up: inactive

Results for CC(=O)Nc1cccc(OCC(=O)NCCC2=CCCCC2)c1 ?
Exocytosis inh: 95; MC4R antag cAMP: inactive; Tb MetRS inh: inactive; MC4R ag barr: inactive; ABCB6 inh 2: inactive; iPSC survival up: inactive; Granule exo CP1: inactive

How did CCCCCCN1C[C@H](n2cc(-c3ccc(F)cc3)nn2)[C@@H](O)C[C@@H]1c1ccc(C)cc1 do in these assays?
Exocytosis inh: 62; MC4R antag cAMP: inactive; Tb MetRS inh: inactive; MC4R ag barr: inactive; ABCB6 inh 2: inactive; iPSC survival up: inactive; Granule exo CP1: inactive

What do the screens show for `Cc1ccc(S(=O)(=O)Nc2c(O)ccc3ccccc23)cc1`?
Exocytosis inh: 82; MC4R antag cAMP: inactive; Tb MetRS inh: inactive; MC4R ag barr: inactive; ABCB6 inh 2: inactive; iPSC survival up: inactive; Granule exo CP1: inactive

What do the screens show for `CN(C)Cc1c(C(=O)N/N=C/c2cccc(OCc3c(F)cccc3Cl)c2)nnn1-c1nonc1N`?
Exocytosis inh: inactive; MC4R antag cAMP: inactive; Tb MetRS inh: inactive; MC4R ag barr: inactive; ABCB6 inh 2: inactive; iPSC survival up: inactive

How did OC1O[C@H](c2ccc3c(c2)OCO3)[C@H]2CO[C@H](c3ccc4c(c3)OCO4)[C@@H]12 (some centres undefined) do in these assays?
Exocytosis inh: inactive; MC4R antag cAMP: inactive; Tb MetRS inh: inactive; MC4R ag barr: inactive; ABCB6 inh 2: inactive; iPSC survival up: inactive

What do the screens show for `Cc1ccc2c(CN(C)Cc3ccc(OC(F)F)cc3)cc(=O)oc2c1C`?
Exocytosis inh: 84; MC4R antag cAMP: inactive; Tb MetRS inh: inactive; MC4R ag barr: inactive; ABCB6 inh 2: inactive; iPSC survival up: inactive; Granule exo CP1: inactive

Results for CCOC(=O)N1CCN(CC(O)COc2c(C)cc(C)cc2C)CC1 (centres undefined) ?
Exocytosis inh: 62; MC4R antag cAMP: inactive; Tb MetRS inh: inactive; MC4R ag barr: inactive; ABCB6 inh 2: inactive; iPSC survival up: inactive; Granule exo CP1: inactive

Results for COc1ccc(NC(=O)c2cc(-c3cc(C)cc(F)c3)n[nH]2)cc1OC ?
Exocytosis inh: inactive; MC4R antag cAMP: inactive; Tb MetRS inh: inactive; MC4R ag barr: inactive; ABCB6 inh 2: inactive; iPSC survival up: inactive

What do the screens show for `CCN(CC)C(=O)C1CCCN(Cc2cccc(Oc3ccccc3)c2)C1` (centres undefined)?
Exocytosis inh: 68; MC4R antag cAMP: inactive; Tb MetRS inh: inactive; MC4R ag barr: inactive; ABCB6 inh 2: inactive; iPSC survival up: inactive; Granule exo CP1: inactive

How did CCCCn1c(NCc2ccc3c(c2)OCO3)nc2ccccc21 do in these assays?
Exocytosis inh: 67; MC4R antag cAMP: inactive; Tb MetRS inh: inactive; MC4R ag barr: inactive; ABCB6 inh 2: inactive; iPSC survival up: inactive; Granule exo CP1: inactive

How did CCOc1ccc2[nH]c3c(N4CCc5ccccc5C4)ncnc3c2c1 do in these assays?
Exocytosis inh: 97; MC4R antag cAMP: inactive; Tb MetRS inh: inactive; MC4R ag barr: inactive; ABCB6 inh 2: inactive; iPSC survival up: inactive; Granule exo CP1: 98

Results for O=C(Nc1ccccc1)C1=C[C@@H](C2CC2)C[C@@H](OCc2ccc(CO)cc2)O1 ?
Exocytosis inh: inactive; MC4R antag cAMP: inactive; Tb MetRS inh: inactive; MC4R ag barr: inactive; ABCB6 inh 2: inactive; iPSC survival up: inactive

What do the screens show for `O=C(COC(=O)c1cccnc1Cl)NCc1ccco1`?
Exocytosis inh: inactive; MC4R antag cAMP: inactive; Tb MetRS inh: inactive; MC4R ag barr: inactive; ABCB6 inh 2: inactive; iPSC survival up: inactive

How did O=C(NCc1ccccc1Cl)c1ccncc1 do in these assays?
Exocytosis inh: 66; MC4R antag cAMP: inactive; Tb MetRS inh: inactive; MC4R ag barr: inactive; ABCB6 inh 2: inactive; iPSC survival up: inactive; Granule exo CP1: inactive

Results for O=C(Nc1cccc(C(F)(F)F)c1)C1Cc2c(-c3ccco3)ccnc2O1 (centres undefined) ?
Exocytosis inh: inactive; MC4R antag cAMP: inactive; Tb MetRS inh: inactive; MC4R ag barr: inactive; ABCB6 inh 2: inactive; iPSC survival up: inactive

What do the screens show for `COc1ccc(OC)c(/C=C/C(=O)N2CCCc3ccccc32)c1`?
Exocytosis inh: inactive; MC4R antag cAMP: inactive; Tb MetRS inh: inactive; MC4R ag barr: inactive; ABCB6 inh 2: inactive; iPSC survival up: inactive

Results for Clc1ccc2[nH]cc(-c3nnnn3-c3ccc4ccccc4c3)c2c1 ?
Exocytosis inh: inactive; MC4R antag cAMP: inactive; Tb MetRS inh: inactive; MC4R ag barr: inactive; ABCB6 inh 2: inactive; iPSC survival up: inactive

What do the screens show for `O=S(=O)(Nc1cccc(S(=O)(=O)N2CCCC2)c1)c1ccccc1F`?
Exocytosis inh: inactive; MC4R antag cAMP: inactive; Tb MetRS inh: inactive; MC4R ag barr: inactive; ABCB6 inh 2: inactive; iPSC survival up: inactive

How did Cc1cccn2c(=O)c3cc(C(=O)NC4CCCCC4)c(=N)n(Cc4ccc(F)cc4)c3nc12 do in these assays?
Exocytosis inh: 70; MC4R antag cAMP: inactive; Tb MetRS inh: inactive; MC4R ag barr: inactive; ABCB6 inh 2: inactive; iPSC survival up: inactive; Granule exo CP1: inactive

What do the screens show for `CC(C)[C@H](NC(=O)N1CC(=O)Nc2ccccc21)C(=O)N[C@@H](C(=O)O)c1ccccc1`?
Exocytosis inh: inactive; MC4R antag cAMP: inactive; Tb MetRS inh: inactive; MC4R ag barr: inactive; ABCB6 inh 2: inactive; iPSC survival up: inactive

How did CCCCNC(=O)C1(C)CCC(=O)N1CCOc1ccccc1 (centres undefined) do in these assays?
Exocytosis inh: inactive; Tb MetRS inh: inactive; ABCB6 inh 2: inactive; iPSC survival up: inactive

How did CCC(C)NC(=O)CNC(=O)c1nn(-c2ccc(OC)cc2OC)c(=O)c2ccccc12 (centres undefined) do in these assays?
Exocytosis inh: inactive; MC4R antag cAMP: inactive; Tb MetRS inh: inactive; MC4R ag barr: inactive; ABCB6 inh 2: inactive; iPSC survival up: inactive

How did COc1cccc(Cn2c(-c3nonc3N)nc3ccccc32)c1 do in these assays?
Exocytosis inh: inactive; MC4R antag cAMP: inactive; Tb MetRS inh: inactive; MC4R ag barr: inactive; ABCB6 inh 2: inactive; iPSC survival up: inactive

How did CCOC(=O)c1ccc(NC(=O)COc2ccc(CNC3CCCCC3)cc2OC)cc1 do in these assays?
Exocytosis inh: 60; MC4R antag cAMP: inactive; Tb MetRS inh: inactive; MC4R ag barr: inactive; ABCB6 inh 2: inactive; iPSC survival up: inactive; Granule exo CP1: inactive

How did COc1cc(O)c(C(CC(=O)N2CCCC(C)C2)c2cc(OC)c(OC)c(OC)c2)c(OC)c1 (centres undefined) do in these assays?
Exocytosis inh: 58; MC4R antag cAMP: inactive; Tb MetRS inh: inactive; MC4R ag barr: inactive; ABCB6 inh 2: inactive; iPSC survival up: inactive; Granule exo CP1: inactive
